Where two headings read alike, the source gives them in different places.

For data set [1] the following is noted: acid hydrolysis also observed; ref Stariat et al., 2009; cited from earlier work.
In data set [2] the test system is human plasma proteins. The data set is described as follows: plasma binding by ultrafiltration. In kind it is in vitro ADME. A digest of the protocol:
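Pooled human plasma was spiked with test compound in DMSO to a final 500 ng/mL; preliminary runs also used 31.25 and 3.9 ng/mL. After 1 h at 37 °C, plasma was ultrafiltered (30 kDa cutoff, 20 min, 13,000 g). Total plasma and ultrafiltrate levels were measured by LC-MS/MS. %bound = 100×(Ctotal−Cfree)/Ctotal, corrected for membrane adsorption via recovery from water. n = 3.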

The target of another data set is human serum albumin (Homo sapiens, UniProt P02768). The data set is described as follows: binding to human serum albumin solution by ultrafiltration. In kind it is in vitro ADME. Particulars: human serum albumin (4%) in PBS, 500 ng/mL, n = 3. A digest of the protocol: (§1)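 Test compound was spiked to a final 500 ng/mL into 4% human serum albumin or 0.1% human α1-acid glycoprotein in PBS. Samples were incubated 1 h at 37 °C, then ultrafiltered through a 30 kDa cutoff device for 20 min at 13,000 g. Total and filtrate concentrations were measured by LC-MS/MS. %bound = 100×(Ctotal−Cfree)/Ctotal, with the filtrate corrected for membrane adsorption using recovery from water. n = 3.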

A short description of the next data set: stability in plasma. Particulars: for Measured concentration: n = 3. The format is in vitro ADME, human. The procedure, abridged:
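Human plasma was spiked at 100 and 500 ng/mL and kept at room temperature or on ice for up to 24 h; percent remaining was taken versus freshly prepared samples. For quantitation, 50 µL plasma plus internal standard and EDTA underwent acetonitrile precipitation and centrifugation, then LC-MS/MS in SRM mode. Calibration spanned 3.9–500 ng/mL, fitted with 1/concentration weighting.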

The subject of data set [3] is human α1-acid glycoprotein. The data set is described as follows: binding to human α1-acid glycoprotein solution by ultrafiltration. The format is in vitro ADME. The settings on record: human α1-acid glycoprotein (0.1%) in PBS, 500 ng/mL, n = 3. A digest of the protocol: as §1
Data set [4] is described as follows: stability in different solvents. The format is physicochemical. The procedure, abridged:
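Remaining amount was quantified by LC-MS/MS: C18 gradient with 0.1% formic acid, positive ESI, SRM m/z 235.2/178.0, 2-amino-6-bromobenzothiazole internal standard.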

Data set [5] concerns human plasma proteins. The experiment in a line: plasma binding by ultracentrifugation. The settings on record: 500 ng/mL, n = 3. In kind it is in vitro ADME. The procedure, abridged: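 Pooled human plasma was spiked with test compound in DMSO (final 500 ng/mL) and incubated 1 h at 37 °C. It was then spun at 50,000 rpm in a fixed-angle rotor for 10 h at 20 °C. The supernatant gave free and whole plasma gave total concentration, both by LC-MS/MS. %bound = 100×(Ctotal−Cfree)/Ctotal. n = 3.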

Setting [6] is: human plasma, long term (30 days at −80 °C), nominal 3.9 ng/mL.
Where [7] appears, read: human plasma, long term (30 days at −80 °C), nominal 31.3 ng/mL.
[8] abbreviates: human plasma, long term (30 days at −80 °C), nominal 500.0 ng/mL.
Where [9] appears, read: human plasma, short-term (2 h on ice), nominal 31.3 ng/mL.
The mark [10] stands for this setting: human plasma, short-term (2 h on ice), nominal 500.0 ng/mL.
The mark [11] stands for this setting: human plasma, three freeze–thaw cycles, nominal 3.9 ng/mL.
Setting [12] is: human plasma, three freeze–thaw cycles, nominal 500.0 ng/mL.
The mark [13] stands for this setting: processed human plasma samples, autosampler for 24 h, nominal 3.9 ng/mL.
Setting [14] is: processed human plasma samples, autosampler for 24 h, nominal 31.3 ng/mL.
Where [15] appears, read: processed human plasma samples, autosampler for 24 h, nominal 500.0 ng/mL.

Sequence of human serum albumin (P02768 25-609): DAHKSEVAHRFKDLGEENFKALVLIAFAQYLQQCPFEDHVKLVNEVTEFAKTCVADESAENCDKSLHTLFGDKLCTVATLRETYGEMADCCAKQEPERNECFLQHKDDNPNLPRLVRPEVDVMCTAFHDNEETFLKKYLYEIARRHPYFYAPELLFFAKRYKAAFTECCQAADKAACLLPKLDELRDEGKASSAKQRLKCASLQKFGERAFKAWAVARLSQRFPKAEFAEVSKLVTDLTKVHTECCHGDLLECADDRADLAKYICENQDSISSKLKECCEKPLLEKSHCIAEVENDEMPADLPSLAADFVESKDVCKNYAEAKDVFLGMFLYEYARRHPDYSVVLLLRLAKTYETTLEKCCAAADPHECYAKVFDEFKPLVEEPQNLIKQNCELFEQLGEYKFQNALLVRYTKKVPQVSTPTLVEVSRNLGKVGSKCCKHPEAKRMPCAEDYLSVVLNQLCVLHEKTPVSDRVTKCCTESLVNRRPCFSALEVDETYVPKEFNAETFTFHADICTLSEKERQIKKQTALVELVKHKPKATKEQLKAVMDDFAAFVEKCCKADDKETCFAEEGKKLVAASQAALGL

Regarding `CN(C)C(=S)NN=C(c1ccccn1)c1ccccn1` [Dp44mT, di-2-pyridylketone-4,4-dimethyl-3-thiosemicarbazone], in data set [1], the “stability in acidic buffer” value was “also observed”.

Turning to `CC(=NNC(=S)N1CCC1)c1ccccn1` [ZMC1, azetidinecarbothioic acid, [1-(2-pyridinyl)ethylidene] hydrazide], the “Percentage of bound drug by ultrafiltration” value in the data set with human plasma proteins [2] (human plasma, 500 ng/mL, n = 3) was found to be 98.8; at human serum albumin, 98.4; in data set [3], 34.9. The “concentration of free ZMC1 in ultrafiltrate or ultracentrifugation supernatant” value with human plasma proteins [2] (plasma spiked at 31.25 and 3.9 ng/mL) is “below the detection limit”. This molecule also had a degraded in plasma in “stability in plasma” (100 ng/mL, room temperature, over 24 h, vs freshly prepared samples) of over 40%. The stability in plasma entry in “stability in plasma” (500 ng/mL, room temperature, up to 24 h) is given as “stable”. For the same molecule, the Bias is −0.01% in “stability in plasma” (setting [6]); −2.9% in “stability in plasma” (setting [7]); 3.2% in “stability in plasma” (setting [8]); −0.4% in “stability in plasma” (human plasma, short-term (2 h on ice), nominal 3.9 ng/mL); −7.0% in “stability in plasma” (setting [9]); −1.3% in the data set “stability in plasma” (setting [10]). The Bias was 4.8% in the data set “stability in plasma” (setting [11]); −10.4% in “stability in plasma” (human plasma, three freeze–thaw cycles, nominal 31.3 ng/mL); 10.6% in the data set “stability in plasma” (setting [12]); 4.0% in “stability in plasma” (setting [13]); 13.0% in “stability in plasma” (setting [14]); 10.0% in “stability in plasma” (setting [15]). Also, the Measured concentration amounted to 3.9 ng/mL in the data set “stability in plasma” (setting [6]); 30.3 ng/mL in “stability in plasma” (setting [7]); 516.4 ng/mL in the data set “stability in plasma” (setting [8]); 29.0 ng/mL in “stability in plasma” (setting [9]); 493.9 ng/mL in “stability in plasma” (setting [10]); 4.1 ng/mL in the data set “stability in plasma” (setting [11]). Also, the Measured concentration stood at 553.1 ng/mL in the data set “stability in plasma” (setting [12]), 4.1 ng/mL in “stability in plasma” (setting [13]), 35.4 ng/mL in “stability in plasma” (setting [14]) and 550.7 ng/mL in the data set “stability in plasma” (setting [15]). Further, the “stability of plasma samples under storage conditions” value in “stability in plasma” (−80 °C for 1 month, 4 °C for 2 h, three freeze–thaw cycles, 24 h in autosampler) was “stable”. Besides, in data set [4] (0.1 M HCl, 500 ng/mL, hydrolysis of thiosemicarbazone bond), the “stability in acidic buffer” value is reported as “quickly degraded”. In data set [4] (PBS pH 7.2, 500 ng/mL, 24 h at 4 °C, 37 °C and room temperature), the “stability in PBS” value was “stable without degradation”. Moreover, the “stability in solvent acetonitrile” value in data set [4] (acetonitrile–water 80:20 v/v, 500 ng/mL, 24 h at 4 °C, 37 °C and room temperature) is “stable without degradation”. For the same molecule, in data set [4] (preliminary stability studies), the “stability in neutral buffer” value is on record as “good stability”. Further, the “Percentage of bound drug by ultracentifugation” value in the data set on human plasma proteins [5] is on record as 97.5.

The values are drawn from publication PMC5481844 (Biomedical chromatography : BMC, 2015).
